Calls of active or inactive are those of the source. The calls are words filed in the database; no cut-off is given here.
What was measured:
[1] = Cytotoxicity against human THP1 cells infected with intracellular amastigote stage of Leishmania donovani MHOM/ET/67/HU3; format: cell-based, THP-1
Method in brief: (§1)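 Host THP-1 cytotoxicity was taken from the same intracellular amastigote images (PMA-differentiated, infected, 3-day compound exposure) by counting cell numbers normalized to 1 % DMSO. CC₅₀ is the average of duplicates; SI was calculated from EC₅₀ and CC₅₀.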

Leishmania donovani [2] = assay: Antileishmanial activity against intracellular amastigote stage of Leishmania donovani MHOM/ET/67/HU3 infected in human THP1 cells after 3 days by confocal microscopy; format: functional, organism-based; details: MHOM/ET/67/HU3, THP-1, 72 h
[3] = Selectivity index, ratio of IC50 for human THP1 cells to IC50 for intracellular amastigote stage of Leishmania donovani MHOM/ET/67/HU3; format: toxicity, cell-based, THP-1; details: read-out: Selectivity Index; method in brief: as §1
Leishmania donovani [4] = assay: Antileishmanial activity against extracellular promastigote stage of Leishmania donovani MHOM/ET/67/HU3 incubated for 28 hrs followed by additional 20 hrs incubation
Trypanosoma cruzi [5] = assay: Antitrypanosomal activity against intracellular Trypanosoma cruzi infected in human U2OS cells after 48 hrs by confocal microscopy; format: functional, organism-based
Method in brief: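 T. cruzi tissue-culture trypomastigotes were raised in LLC-MK2 cells. U2OS cells and parasites were mixed, dispensed onto compound plates and incubated 48 h at 37 °C, 5 % CO₂. Cells were fixed with 4 % paraformaldehyde, DRAQ5-stained and imaged by confocal microscopy to count parasites and infection ratio. Controls: benznidazole 400 µM and 1 % DMSO. EC₅₀ derived from infection ratio normalized to the controls.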

[6] = Cytotoxicity against human U2OS cells infected with intracellular Trypanosoma cruzi; format: cell-based
Method in brief: (§2)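 U2OS cytotoxicity was measured in the same 48 h T. cruzi infection assay by counting host cell numbers in the DRAQ5-stained confocal images to give CC₅₀. SI was calculated from EC₅₀ and CC₅₀.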

[7] = Selectivity index, ratio of IC50 for human U2OS cells to IC50 for intracellular Trypanosoma cruzi; format: toxicity, cell-based; details: U2OS cells versus intracellular Trypanosoma cruzi, read-out: Selectivity Index; method in brief: as §2
Leishmania donovani [8] = assay: Antileishmanial activity against intracellular amastigote stage of Leishmania donovani MHOM/ET/67/HU3 infected in human THP1 cells assessed as reduction in parasite count at 12.5 uM after 3 days by confocal microscopy; format: functional, organism-based; details: THP-1
Trypanosoma cruzi [9] = assay: Antitrypanosomal activity against intracellular Trypanosoma cruzi infected in human U2OS cells assessed as reduction in parasite count at 6.25 uM after 48 hrs by confocal microscopy; format: functional, organism-based
Trypanosoma cruzi [10] = assay: Antitrypanosomal activity against intracellular Trypanosoma cruzi infected in human U2OS cells assessed as reduction in parasite count at 400 uM after 48 hrs by confocal microscopy; format: functional, organism-based
Trypanosoma cruzi [11] = assay: Antitrypanosomal activity against intracellular Trypanosoma cruzi infected in human U2OS cells assessed as reduction in parasite count at 12.5 uM after 48 hrs by confocal microscopy; format: functional, organism-based

| SMILES | CC50 [1] [µM] | EC50 (Leishmania donovani [2]) [µM] | selectivity ratio [3] | EC50 (Leishmania donovani [4]) [µM] | EC50 (Trypanosoma cruzi [5]) [µM] | CC50 [6] [µM] | selectivity ratio [7] | growth inhibition (GI) (Leishmania donovani [8]) | inhibition (Trypanosoma cruzi [5]) | growth inhibition (GI) (Trypanosoma cruzi [9]) | growth inhibition (GI) (Trypanosoma cruzi [10]) | growth inhibition (GI) (Trypanosoma cruzi [11]) |
| --- | --- | --- | --- | --- | --- | --- | --- | --- | --- | --- | --- | --- |
| c1ccc(Oc2ccc(CN3C4=NCCN4c4ccccc43)cc2)cc1 | 48 | 12.5 | 3.82 | 2.01 | 38.7 | 20 | 0.52 |  |  |  |  |  |
| Cc1ccc2c(c1)N1CCN=C1N2Cc1ccc(C(C)(C)C)cc1 | 28.1 | 11 | 2.55 | 1.8 | 19.6 | > 50 | > 2.28 |  |  |  |  |  |
| FC(F)(F)Oc1ccc(-c2ccc(CN3C4=NCCN4c4ccccc43)cc2)cc1 | 11 | 5.2 | 2.11 | 1.53 | > 50 | > 50 |  |  |  |  |  |  |
| CC(C)(C)c1ccc(CN2C3=NCCN3c3cc(F)ccc32)cc1 | > 50 | 14 | > 3.57 | 1.26 | 8.24 | 50 | 6.07 |  |  |  |  |  |
| Cc1ccc(-c2ccc(CN3C4=NCCN4c4ccccc43)cc2)cc1 | 27.1 | 17.8 | 1.52 | 1.75 | 7.45 | 10.3 | 1.38 |  |  |  |  |  |
| c1ccc(CN2C3=NCCN3c3ccccc32)nc1 | > 50 | > 50 |  |  | > 50 | > 50 |  |  |  |  |  |  |
| CC(C)(C)c1ccc(CN2C3=NCCCN3c3ccccc32)cc1 | > 50 | 12.5 | > 3.98 | 2.73 | 3.09 | > 50 | > 16.2 |  |  |  |  |  |
| CC(C)(C)c1cccc(CN2C3=NCCN3c3ccccc32)c1 | > 50 | 22.6 | > 2.21 | 4.98 | 12.5 | 34.6 | 2.77 |  |  |  |  |  |
| CC(C)c1ccc(CN2C3=NCCN3c3ccccc32)cc1 | > 50 | > 50 |  |  | > 50 | > 50 |  | inactive |  |  |  |  |
| Fc1ccc(F)c(-c2ccc(CN3C4=NCCN4c4ccccc43)cc2)c1 | > 50 | 32.5 | > 1.54 | 9.22 | 4.49 | 9.61 | 2.14 |  |  |  |  |  |
| c1ccc2c(c1)N1CCN=C1N2Cc1ccc(C2CCCCC2)cc1 | 22.8 | 5.4 | 4.19 | 1.71 | 1.6 | 6.1 | 3.81 |  |  |  |  |  |
| COc1ccc(-c2ccc(CN3C4=NCCN4c4ccccc43)cc2)cc1 | 23 | 10.2 | 2.25 | 2.34 | > 50 | > 50 |  |  |  |  |  |  |
| FC(F)(F)Oc1ccc(CN2C3=NCCN3c3ccccc32)cc1 | > 50 | > 50 |  |  |  |  |  |  |  |  |  |  |
| N#Cc1ccc(CN2C3=NCCN3c3ccccc32)cc1 | > 50 | > 50 |  |  |  |  |  |  |  |  |  |  |
| CC(C)(C)c1ccc(C(=O)CN2C3=NCCN3c3ccccc32)cc1 | > 50 | 39.4 | > 1.27 |  | 36 | > 50 | > 1.39 |  |  |  |  |  |
| C[C@@H]1[C@H](O)[C@@H](C)/C=C/C=C/C=C/C=C/C=C/C=C/C=C/[C@H](O[C@@H]2O[C@H](C)[C@@H](O)[C@H](N)[C@@H]2O)C[C@@H]2O[C@](O)(C[C@@H](O)C[C@@H](O)[C@H](O)CC[C@@H](O)C[C@@H](O)CC(=O)O[C@H]1C)C[C@H](O)[C@H]2C(=O)O [AMPHOTERICIN B] |  |  | 30.2 | 0.22 |  |  |  | Active |  |  |  |  |
| FC(F)(F)c1ccc(-c2ccc(CN3C4=NCCN4c4ccccc43)cc2)cc1 | 30 | 10.3 | 2.91 | 3.11 | > 50 | > 50 |  |  |  |  |  |  |

| SMILES | CC50 [1] [µM] | EC50 (Leishmania donovani [2]) [µM] | selectivity ratio [3] | EC50 (Leishmania donovani [4]) [µM] | EC50 (Trypanosoma cruzi [5]) [µM] | CC50 [6] [µM] | selectivity ratio [7] | growth inhibition (GI) (Leishmania donovani [8]) | inhibition (Trypanosoma cruzi [5]) | growth inhibition (GI) (Trypanosoma cruzi [9]) | growth inhibition (GI) (Trypanosoma cruzi [10]) | growth inhibition (GI) (Trypanosoma cruzi [11]) |
| --- | --- | --- | --- | --- | --- | --- | --- | --- | --- | --- | --- | --- |
| FC(F)(F)c1ccc(CN2C3=NCCN3c3ccccc32)cc1 | > 50 | > 50 |  |  | 13.4 | > 50 | > 3.75 |  |  |  |  |  |
| Fc1ccc(CN2C3=NCCN3c3ccccc32)cc1 | > 50 | > 50 |  |  | > 50 | > 50 |  |  |  |  |  |  |
| CC(C)(C)c1ccc(CN2C3=NCCN3c3ccccc32)cc1 | > 50 | 3.05 | > 16.4 | 1.25 | 1.1 | 36.5 | 33.2 | Active | Dose-dependent effect | Active |  |  |
| c1ccc(CN2C3=NCCN3c3ccccc32)cc1 | > 50 | > 50 |  |  |  |  |  |  |  |  |  |  |
| CC(C)(C)c1ccc(OCCN2C3=NCCN3c3ccccc32)cc1 | 33.1 | 27.4 | 1.21 |  | 8.7 | 37.9 | 4.36 |  |  |  |  |  |
| CC(C)(C)c1ccc(CCN2C3=NCCN3c3ccccc32)cc1 | > 50 | 25.3 | > 1.98 | 20.8 | 12.7 | 21 | 1.65 |  |  |  |  |  |
| Cc1cc(C)cc(CN2C3=NCCN3c3ccccc32)c1 | > 50 | > 50 |  |  | > 50 | > 50 |  |  |  |  |  |  |
| Cc1cc2c(cc1C)N(Cc1ccc(C(C)(C)C)cc1)C1=NCCN12 | > 50 | > 50 |  |  | > 50 | > 50 |  |  |  |  |  |  |
| CC(C)(C)c1ccc(CN2C3=NC(=O)CN3c3ccccc32)cc1 | > 50 | > 50 |  |  | > 50 | > 50 |  |  |  |  |  |  |
| CCCCCCCCCCCCCCCCOP(=O)([O-])OCC[N+](C)(C)C [MILTEFOSINE] | 18.9 | 4.83 | 3.91 | 11.1 |  |  |  | Active |  |  |  |  |
| CC(C)(C)c1ccc(CN2C3=NCCN3c3cc(Cl)ccc32)cc1 | 12.5 | 7.33 | 1.71 | 2.22 | 6.21 | 44.6 |  |  |  |  |  |  |
| O=C(Cn1ccnc1[N+](=O)[O-])NCc1ccccc1 [BENZNIDAZOLE] |  |  |  |  | 20.7 | > 50 | > 2.42 |  |  |  | Active | inactive |
| c1ccc(-c2ccc(CN3C4=NCCN4c4ccccc43)cc2)cc1 | 39.7 | 5.29 | 7.5 | 1.48 | 2.1 | 18.8 | 8.95 |  |  |  |  |  |
| Clc1ccc(-c2ccc(CN3C4=NCCN4c4ccccc43)cc2)cc1 | 20 | 13.7 | 1.46 |  | 5.56 | 9.36 | 1.7 |  |  |  |  |  |
| CCc1ccc(CN2C3=NCCN3c3ccccc32)cc1 | > 50 | 42 | > 1.19 |  | 33.7 | > 50 | > 1.48 |  |  |  |  |  |
| Fc1ccc(-c2ccc(CN3C4=NCCN4c4ccccc43)cc2)cc1 | 35 | 8.88 | 3.94 | 1.49 | 8.89 | > 50 | > 5.62 |  |  |  |  |  |
| CS(=O)(=O)c1ccc(CN2C3=NCCN3c3ccccc32)cc1 | > 50 | > 50 |  |  |  |  |  |  |  |  |  |  |

Reference: ChEMBL document CHEMBL3352366, “Synthesis and biological evaluation of 2,3-dihydroimidazo[1,2-a]benzimidazole derivatives against Leishmania donovani and Trypanosoma cruzi” (Eur J Med Chem, 2014)
